Assay results published in ChEMBL document CHEMBL1795305, “Sorafenib derivatives induce apoptosis through inhibition of STAT3 independent of Raf” (Eur J Med Chem, 2011).
Activity calls are given as the source filed them. No cut-off for these calls is given here.

How the values were obtained:
[1] = Cytotoxicity against human PLC/PRF/5 cells assessed as growth inhibition; format: functional, cell-based
[2] = biological target: RAF proto-oncogene serine/threonine-protein kinase (Homo sapiens) (UniProt P04049); details: 5 uM
[3] = biological target: Signal transducer and activator of transcription 3 (Homo sapiens) (UniProt P40763); experiment: Inhibition of STAT3-mediated cyclin D1 protein expression in human PLC/PRF/5 cells at 5 to 10 uM after 24 hrs by Western blot analysis; format: cell-based
Signal transducer and activator of transcription 3 (Homo sapiens), sequence (P40763 whole entry): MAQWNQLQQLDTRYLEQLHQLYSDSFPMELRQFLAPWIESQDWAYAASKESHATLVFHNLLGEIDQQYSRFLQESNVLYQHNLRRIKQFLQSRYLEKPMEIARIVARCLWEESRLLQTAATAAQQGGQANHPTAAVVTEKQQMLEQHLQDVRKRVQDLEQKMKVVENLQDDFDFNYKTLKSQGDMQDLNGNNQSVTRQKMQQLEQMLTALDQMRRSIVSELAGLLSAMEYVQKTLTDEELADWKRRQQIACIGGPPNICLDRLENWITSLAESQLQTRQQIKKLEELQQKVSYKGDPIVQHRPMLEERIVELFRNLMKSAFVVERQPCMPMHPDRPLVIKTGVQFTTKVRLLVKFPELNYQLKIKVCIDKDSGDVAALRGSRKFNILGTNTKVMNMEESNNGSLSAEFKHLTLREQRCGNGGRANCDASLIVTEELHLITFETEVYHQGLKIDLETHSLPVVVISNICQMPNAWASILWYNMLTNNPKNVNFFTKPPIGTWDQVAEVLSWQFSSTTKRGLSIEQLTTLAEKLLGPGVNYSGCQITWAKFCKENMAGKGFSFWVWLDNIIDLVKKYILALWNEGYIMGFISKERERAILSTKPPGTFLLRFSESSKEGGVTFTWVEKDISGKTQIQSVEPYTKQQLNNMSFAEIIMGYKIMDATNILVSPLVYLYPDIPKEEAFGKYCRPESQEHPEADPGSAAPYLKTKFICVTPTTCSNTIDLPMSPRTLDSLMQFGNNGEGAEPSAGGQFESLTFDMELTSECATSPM
How it was run: (§1)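 PLC5 cells in FBS-containing medium treated 24 h at 5 and 10 µM; whole-cell lysates immunoblotted for phospho-STAT3, total STAT3, cyclin D1 and survivin.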

[4] = biological target: Signal transducer and activator of transcription 3 (Homo sapiens) (UniProt P40763); experiment: Inhibition of STAT3-mediated survivin expression in human PLC/PRF/5 cells at 5 to 10 uM after 24 hrs by Western blot analysis; format: cell-based; how it was run: as §1
[5] = biological target: RAF proto-oncogene serine/threonine-protein kinase (Homo sapiens) (UniProt P04049); experiment: Inhibition of raf kinase in human PLC/PRF/5 cell lysate at 10 uM after 24 hrs
[6] = biological target: Signal transducer and activator of transcription 3 (Homo sapiens) (UniProt P40763); experiment: Inhibition of IL6-induced STAT3 phosphorylation in human PLC/PRF/5 cells at 10 uM after 24 hrs by ELISA; format: cell-based
How it was run: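 PLC5 cells pre-treated with IL-6 1 ng/mL, then exposed to compound at 10 µM for 24 h; lysates incubated on antibody-coated plate capturing phospho- and non-phospho-STAT3; phospho-STAT3 detected by absorbance at 450 nm; mean ± SD, N = 3.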

PLC-PRF-5 [7] = experiment: Induction of apoptosis in human PLC/PRF/5 at 5 to 10 uM by flow cytometry; format: functional
How it was run: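 PLC5 cells treated 24 h at 5 and 10 µM; trypsinized, washed in PBS, stained with propidium iodide 30 min at 37 °C in the dark; apoptotic fraction read as sub-G1 population by flow cytometry; triplicate experiments.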

PLC-PRF-5 [8] = experiment: Induction of apoptosis in human PLC/PRF/5 cells assessed as DNA fragmentation at 5 to 10 uM by ELISA; format: functional, cell-based
How it was run: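 PLC5 cells treated 24 h at 5 and 10 µM in culture; cell death quantified as DNA fragmentation by ELISA kit following manufacturer's standard protocol.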

| Compound | IC50 ([1]; Homo sapiens, PLC-PRF-5) [µM] | also measured |
| --- | --- | --- |
| CNC(=O)c1cc(Oc2ccc(NC(=O)Nc3ccc(Cl)c(C(F)(F)F)c3)cc2)ccn1 [SORAFENIB] | 8.3 | inhibition [2]: 50% |
| CNC(=O)c1cc(Oc2ccc(NS(=O)(=O)c3ccc(C(F)(F)F)cc3Br)cc2)ccn1 | > 40 | – |
| CNC(=O)c1cc(Oc2ccc(NS(=O)(=O)c3ccccc3[N+](=O)[O-])cc2)ccn1 | > 40 | – |
| O=[N+]([O-])c1cc(C(F)(F)F)ccc1S(=O)(=O)Nc1ccc(Oc2ccnc3c([N+](=O)[O-])cccc23)cc1 | > 40 | – |
| CC(=O)Nc1cccc2c(Oc3cccc(NC(=O)c4cc(C(F)(F)F)cc(C(F)(F)F)c4)c3)ccnc12 | 10.8 | – |
| O=S(=O)(Nc1ccc(Oc2ccnc3ccccc23)cc1)c1ccc(C(F)(F)F)cc1Br | > 40 | – |
| O=C(Nc1ccc(Oc2ccnc3ccccc23)cc1)c1cc(C(F)(F)F)cc(C(F)(F)F)c1 | 16 | – |
| Cc1cc(Oc2ccnc3c([N+](=O)[O-])cccc23)ccc1NC(=O)c1cc(C(F)(F)F)cc(C(F)(F)F)c1 | > 40 | – |
| CNC(=O)c1cc(Oc2ccc(NS(=O)(=O)c3ccc(C(C)(C)C)cc3)cc2)ccn1 | > 40 | – |
| Cc1cc(Oc2ccnc3c(N)cccc23)ccc1NC(=O)c1cc(C(F)(F)F)cc(C(F)(F)F)c1 | 25.4 | – |
| CNC(=O)c1cc(Oc2ccc(NS(=O)(=O)c3ccccc3)cc2)ccn1 | > 40 | – |
| O=C(Nc1ccc(Oc2ccnc3ccccc23)cc1)c1cc(C(F)(F)F)ccc1F | 21.1 | – |
| O=C(Nc1ccc(Oc2ccnc3c([N+](=O)[O-])cccc23)cc1)c1cc(C(F)(F)F)cc(C(F)(F)F)c1 | > 40 | – |
| O=[N+]([O-])c1cccc2c(Oc3ccc(NS(=O)(=O)c4ccc(C(F)(F)F)cc4Br)cc3)ccnc12 | > 40 | – |
| Nc1cccc2c(Oc3cccc(NC(=O)c4cc(C(F)(F)F)cc(C(F)(F)F)c4)c3)ccnc12 | 19 | – |
| O=C(Nc1cccc(Oc2ccnc3c([N+](=O)[O-])cccc23)c1)c1cc(C(F)(F)F)cc(C(F)(F)F)c1 | > 40 | – |
| O=[N+]([O-])c1cc(C(F)(F)F)ccc1S(=O)(=O)Nc1ccc(Oc2ccnc3ccccc23)cc1 | > 40 | inhibition [3]: inactive; inhibition [4]: inactive |
| CNC(=O)c1cc(Oc2ccc(NS(=O)(=O)c3ccc4ccccc4c3)cc2)ccn1 | > 40 | – |
| SC-1 [listing 1 of 2 here] | – | IC50 ([1]; plc-prf-5): 7.5 µM |
| CNC(=O)c1cc(Oc2ccc(NC(=O)c3cc(C(F)(F)F)cc(C(F)(F)F)c3)cc2)ccn1 | > 40 | – |
| CNC(=O)c1cc(Oc2ccc(NC(=O)c3cc(C(F)(F)F)ccc3F)cc2)ccn1 | > 40 | – |
| CNC(=O)c1cc(Oc2ccc(NS(=O)(=O)c3ccc([N+](=O)[O-])cc3)cc2)ccn1 | > 40 | – |
| CNC(=O)c1cc(Oc2ccc(NS(=O)(=O)c3ccc(F)cc3)cc2)ccn1 | > 40 | – |
| O=C(Nc1ccc(Oc2ccnc3c([N+](=O)[O-])cccc23)cc1)c1cc(C(F)(F)F)ccc1F | > 40 | – |
| CNC(=O)c1cc(Oc2ccc(NC(=O)c3ccc(C(F)(F)F)cc3)cc2)ccn1 | > 40 | – |
| SC-1 [listing 2 of 2 here] | – | inhibition [5]: inactive; inhibition [6]: Active; inhibition [3]: Active; inhibition [4]: Active; Activity (PLC-PRF-5 [7]): Active; Activity (PLC-PRF-5 [8]): Active |
| CC(=O)Nc1cccc2c(Oc3ccc(NC(=O)c4cc(C(F)(F)F)cc(C(F)(F)F)c4)c(C)c3)ccnc12 | > 40 | – |
